Diaph inh CS = inhibits diaphorase or chemically oxidizes, flagging diaphorase assay artifacts; 0.69% of 190,000 active; diaphorase resazurin-to-resorufin fluorescence, NADH, 16 min; bacterial (C. kluyveri) enzyme, not human; inhibition, % at 20 µM;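 active = primary screen inhibition at 20 µM above a set limit, cut at about 50% in these data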;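 note: plate controls were DMSO with full reaction for no effect and wells lacking NADH for full effect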
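Benchmarks: positive control wells lacking NADH, neutral wells with DMSO only. System: bacterial diaphorase enzyme (C. kluyveri). Input: 0.14 U/mL diaphorase, enzyme working solution. Detection: resorufin fluorescence, excitation 544 nm, emission 590 nm. Times: 16-min room-temperature incubation before reading.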
WT yeast gro inh = growth inhibition of WT yeast, mitochondrial fusion screen. mitochondrial fusion phenotypic screen, WT strain. inhibition, % at 10 µM. 2.1% of 190,000 active. AID 1362; in the data active = inhibition above about 58%; tested in S. cerevisiae
ROMK primary = modulates human ROMK potassium channel activity. Tet-inducible ROMK, thallium flux fluorescence; actives lie on both sides. B-score at 10 µM. 2% of 130,000 active;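 active = signal ratio slope over the read window, or its plate-corrected B-score, at least 3 SD from the plate mean, either direction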;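 note: B-score of the F/F0 ratio slope over 7 to 12 s after thallium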
L major viab = inhibitors of Leishmania major promastigote growth. AID 1063. 9% of 200,000 active. Leishmania major promastigotes, resazurin fluorescence viability. inhibition, % at 10 µM; in the data active = inhibition above about 50%;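 note: promastigotes grown with compound for 44 hours at 28 °C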
Diaph act CS = counter-screen for diaphorase-based assays: diaphorase activators and chemical reducers. 0.005% of 190,000 active. activation factor at 20 µM. Diaphorase/resazurin coupled assay, resorufin fluorescence, 16 min; active compounds read high; 1 = vehicle wells, 0 = NADH-free wells;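 active = diaphorase activity raised at least twofold by the compound at 20 µM; inactive = activation factor below 2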
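Material: Purified diaphorase enzyme from Clostridium kluyveri | Buffer or medium: 50 mM HEPES pH 7.4 with 4.542 mM MgCl2, 0.005% Tween 20 | Times: 16 min enzyme reaction, ambient temperature | Signal: Red resorufin fluorescence at 544/590 nm excitation/emission | Measure: Increased resorufin signal from activators or reducing compounds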
KCC2 mod = modulators of human KCC2 chloride dependent transport; KCC2 cells, thallium flux FluoZin-2 fluorescence; B-score of Tl+ flux slope (higher = more flux/activation; lower = inhibition) at 10 µM; 2.2% of 190,000 active;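 active = thallium flux slope and its plate-corrected score both differing from the plate sample mean at a set confidence after two filtering rounds, in either direction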;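 note: slope of fluorescence scaled to starting intensity during 10 to 20 s after thallium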
Target sequence (Q9H2X9 whole entry, looked up): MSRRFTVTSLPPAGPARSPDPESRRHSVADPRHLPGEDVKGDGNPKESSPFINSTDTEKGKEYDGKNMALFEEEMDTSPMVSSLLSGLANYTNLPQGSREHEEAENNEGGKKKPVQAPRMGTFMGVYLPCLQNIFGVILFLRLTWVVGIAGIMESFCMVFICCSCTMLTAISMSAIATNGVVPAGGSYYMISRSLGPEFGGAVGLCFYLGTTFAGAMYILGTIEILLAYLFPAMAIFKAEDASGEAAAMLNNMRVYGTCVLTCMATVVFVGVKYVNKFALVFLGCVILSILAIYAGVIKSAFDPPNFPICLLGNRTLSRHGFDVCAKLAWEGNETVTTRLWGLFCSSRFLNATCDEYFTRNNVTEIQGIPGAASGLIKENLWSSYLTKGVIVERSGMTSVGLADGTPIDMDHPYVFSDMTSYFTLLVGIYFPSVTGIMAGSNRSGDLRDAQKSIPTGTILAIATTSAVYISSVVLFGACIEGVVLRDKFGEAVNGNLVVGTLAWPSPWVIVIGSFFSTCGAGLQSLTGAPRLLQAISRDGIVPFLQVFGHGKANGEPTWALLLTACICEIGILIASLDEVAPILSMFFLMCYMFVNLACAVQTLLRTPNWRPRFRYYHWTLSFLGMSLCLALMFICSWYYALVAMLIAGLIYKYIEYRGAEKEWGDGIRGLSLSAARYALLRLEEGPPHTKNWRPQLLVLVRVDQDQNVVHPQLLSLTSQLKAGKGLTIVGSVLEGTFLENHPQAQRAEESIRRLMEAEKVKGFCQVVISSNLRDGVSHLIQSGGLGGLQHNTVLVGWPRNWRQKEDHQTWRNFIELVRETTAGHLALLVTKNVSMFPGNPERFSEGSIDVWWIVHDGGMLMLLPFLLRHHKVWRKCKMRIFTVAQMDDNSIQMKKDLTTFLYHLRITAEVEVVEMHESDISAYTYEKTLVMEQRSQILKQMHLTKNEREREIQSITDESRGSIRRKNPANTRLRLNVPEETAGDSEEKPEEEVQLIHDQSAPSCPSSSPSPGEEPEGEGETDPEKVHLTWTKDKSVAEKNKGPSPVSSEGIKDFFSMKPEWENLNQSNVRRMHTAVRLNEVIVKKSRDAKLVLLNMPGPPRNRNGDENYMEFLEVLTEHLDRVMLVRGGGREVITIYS
* = called active by the depositor. An excerpt weighted towards active compounds, which were near 12% of everything screened.

Results for Cc1nn(C)cc1C(C(=O)NC1CCCCC1)N(C(=O)Cc1cccs1)c1ccc(F)cc1 (configuration not stated) ?
Diaph inh CS: 7.7; WT yeast gro inh: 8.1; L major viab: 69.7*; Diaph act CS: 0.9; KCC2 mod: 1.36

Results for Cc1ccc(-c2nnc(SCC(=O)NC3CCS(=O)(=O)C3)nc2-c2ccc(C)cc2)cc1 (configuration not stated) ?
Diaph inh CS: 18.7; WT yeast gro inh: 22.1; ROMK primary: 0.303; L major viab: 77.8*; Diaph act CS: 0.8; KCC2 mod: -0.709

What do the screens show for `Cc1ccc(NC(=O)c2cccs2)cc1S(=O)(=O)Nc1cccc(Cl)c1`?
Diaph inh CS: 13.9; WT yeast gro inh: 70.3*; L major viab: 50.6*; Diaph act CS: 0.9; KCC2 mod: -0.0276

How did COc1ccc(Cl)cc1NC(=O)Cc1c(F)cccc1Cl do in these assays?
Diaph inh CS: 14.9; WT yeast gro inh: 0.7; L major viab: -7.0; Diaph act CS: 0.9; KCC2 mod: 1.95

How did Cc1ccccc1-c1nc(CN2CCC(C(=O)NCCCN3CC(C)CC(C)C3)CC2)c(C)o1 (configuration not stated) do in these assays?
Diaph inh CS: -10.8; WT yeast gro inh: -12.8; L major viab: 76.2*; Diaph act CS: 1.1; KCC2 mod: 0.193

Results for CCC(C(=O)OCC(=O)Nc1ccc(SC(F)F)cc1)c1ccccc1 (configuration not stated) ?
Diaph inh CS: 23.3; WT yeast gro inh: 73.0*; L major viab: -1.4; Diaph act CS: 0.8; KCC2 mod: 0.319

What do the screens show for `Cc1cc(C(=O)COC(=O)Cc2n[nH]c(=O)c3ccccc23)c(C)n1-c1ccc2c(c1)OCCO2`?
Diaph inh CS: 19.1; WT yeast gro inh: 35.1; L major viab: 9.7; Diaph act CS: 0.8; KCC2 mod: -0.126

How did CCC(=O)NC(c1cccc([N+](=O)[O-])c1)c1c(O)ccc2ccccc12 (configuration not stated) do in these assays?
Diaph inh CS: 46.3; WT yeast gro inh: 1.8; ROMK primary: -0.00338; L major viab: 6.3; Diaph act CS: 0.5; KCC2 mod: 0.373

How did CC(=O)Nc1ccc(S(=O)(=O)NC2=C(N3CCN(c4ccc(F)cc4)CC3)C(=O)c3ccccc3C2=O)cc1 do in these assays?
Diaph inh CS: 29.7; WT yeast gro inh: 20.7; ROMK primary: 0.172; L major viab: 60.8*; Diaph act CS: 0.7; KCC2 mod: -1.86

What do the screens show for `Cc1noc(NS(=O)(=O)c2ccc(NC(=O)C34CC5CC(C3)CC(n3cnc(Br)n3)(C5)C4)cc2)c1C`?
Diaph inh CS: 21.1; WT yeast gro inh: 14.0; L major viab: -9.2; Diaph act CS: 0.8; KCC2 mod: -0.244

Results for COc1ccc(/C=C\c2nc(=O)c3ccccc3o2)cc1 ?
Diaph inh CS: 17.3; WT yeast gro inh: 50.1; ROMK primary: -0.609; L major viab: 84.2*; Diaph act CS: 0.8; KCC2 mod: -0.83

What do the screens show for `COc1ccc(-c2csc(N=C(N)N)n2)cc1`?
Diaph inh CS: 8.0; WT yeast gro inh: -2.9; ROMK primary: -1.53; L major viab: 59.6*; Diaph act CS: 0.9; KCC2 mod: 0.349

Results for CC(Sc1nc(N(C)C)nc(N2CCOCC2)n1)C(=O)Nc1ccccc1 (configuration not stated) ?
Diaph inh CS: 9.3; WT yeast gro inh: 7.9; ROMK primary: -0.238; L major viab: 62.7*; Diaph act CS: 0.9; KCC2 mod: 0.377

How did CC(=O)NC1CCCN(O)C(=O)/C=C(\C)CCOC(=O)C(NC(C)=O)CCCN(O)C(=O)/C=C(\C)CCOC(=O)C(NC(C)=O)CCCN(O)C(=O)/C=C(\C)CCOC1=O (configuration not stated) do in these assays?
Diaph inh CS: 0.2; WT yeast gro inh: 11.4; L major viab: -12.2; Diaph act CS: 1; KCC2 mod: 0.434

What do the screens show for `CN(Cc1ccccc1)C(=O)c1ccc2c(c1)OCCO2`?
Diaph inh CS: -9.4; WT yeast gro inh: 4.1; L major viab: -11.1; Diaph act CS: 1.1; KCC2 mod: -0.527

Results for Clc1ccccc1OCc1nnc(-c2ccccc2Br)o1 ?
Diaph inh CS: 14.5; WT yeast gro inh: 57.5; L major viab: 2.9; Diaph act CS: 0.9; KCC2 mod: -2.78

Results for O=C(COc1ccc(Br)cc1Cl)NC(=S)N1CCc2ccccc21 ?
Diaph inh CS: 25.8; WT yeast gro inh: 72.1; L major viab: 44.5; Diaph act CS: 0.7; KCC2 mod: 23.3*

How did Cc1ccc(C(=O)C[n+]2cccc3cc(C)ccc32)cc1 do in these assays?
Diaph inh CS: -2.9; WT yeast gro inh: -8.4; ROMK primary: -0.414; L major viab: 18.9; Diaph act CS: 1; KCC2 mod: 0.357

How did O=C1c2cccc3cccc(c23)C(=O)N1Cc1cccnc1 do in these assays?
KCC2 mod: -0.0375

What do the screens show for `CCOC(=O)C1=C(C)C(c2ccccc2O)NC(=O)N1` (configuration not stated)?
Diaph inh CS: 14.0; WT yeast gro inh: -12.7; ROMK primary: -0.0969; L major viab: 3.1; Diaph act CS: 0.9

Results for Cc1ccc([N+](=O)[O-])cc1N/C=C1\CCc2ccccc2C1=O ?
Diaph inh CS: 57.9*; WT yeast gro inh: 3.1; L major viab: -2.2; Diaph act CS: 0.4; KCC2 mod: 0.0233

What do the screens show for `COc1ccc(NC(=O)c2c(F)cccc2F)cc1S(=O)(=O)Nc1ccc(Br)cc1`?
Diaph inh CS: 22.5; WT yeast gro inh: 9.2; ROMK primary: 0.464; L major viab: 52.0*; Diaph act CS: 0.8; KCC2 mod: -0.366

What do the screens show for `O=C1c2ccccc2NC(c2c(Cl)cccc2Cl)N1Cc1ccccc1` (configuration not stated)?
Diaph inh CS: 9.3; WT yeast gro inh: -2.4; L major viab: 55.8*; Diaph act CS: 0.9; KCC2 mod: 0.238

Results for O=C(Nc1ccc2[nH]ccc2c1)c1ccc(F)cc1 ?
KCC2 mod: -0.397

How did COc1ccc(OC)c(NS(=O)(=O)c2cc(OC)ccc2OC)c1 do in these assays?
Diaph inh CS: 11.7; WT yeast gro inh: -1.1; L major viab: 86.9*; Diaph act CS: 0.9; KCC2 mod: -0.097

What do the screens show for `Cc1cc(NS(=O)(=O)c2ccc(NC(=S)NC(=O)c3ccccc3)cc2)no1`?
Diaph inh CS: 8.7; WT yeast gro inh: 5.7; ROMK primary: 0.155; L major viab: 65.7*; Diaph act CS: 0.9; KCC2 mod: 0.0433

How did CCN1CCc2c(sc(NC(=O)c3ccc(S(=O)(=O)N4CCOCC4)cc3)c2C(N)=O)C1 do in these assays?
Diaph inh CS: 19.3; WT yeast gro inh: 18.7; L major viab: 1.4; Diaph act CS: 0.8; KCC2 mod: 1.07

Results for CCOC(=O)c1c(C)n2c3c(cc(C)cc13)CCC2 ?
Diaph inh CS: 0.2; WT yeast gro inh: 7.3; ROMK primary: -0.451; L major viab: 2.2; Diaph act CS: 1; KCC2 mod: -0.198

Results for Cc1cccc(NC(=S)NC2CC3CCC(C2)N3Cc2ccco2)c1 (configuration not stated) ?
Diaph inh CS: -7.1; WT yeast gro inh: 5.3; L major viab: 79.5*; Diaph act CS: 1.1; KCC2 mod: -0.474

Results for C=C(C)Cn1c(C)cc(C)c(S(=O)(=O)c2ccc(C)cc2)c1=O ?
Diaph inh CS: 17.4; WT yeast gro inh: 31.1; ROMK primary: -0.466; L major viab: 67.7*; Diaph act CS: 0.8; KCC2 mod: -1.37

Assay outcomes from PubChem BioAssay.
